Measured values pooled from the literature.
Each line is one published result; the experiments were not run side by side.
Target: Serine/threonine-protein kinase Nek4 (NEK4, Homo sapiens, UniProt P51957)

Structure (SMILES)	assay	conditions	quantity	value
Cn1cc(-c2cccc(N3CCc4c(sc5c4CC(C)(C)C5)C3=O)c2CO)cc(Nc2ccncn2)c1=O	enzyme activity, inhibitor	1 µM	inhibition	2%
Cc1nn(C)cc1-c1nc2c(N3CCN(Cc4ccc(Cl)cc4)CC3)c(Cl)cnc2[nH]1	binding, competition with immobilised ligand	1 µM	remaining binding	82%
CC(C)(C)c1cc(C=C(C#N)C#N)cc(Br)c1O	enzyme activity, inhibitor	0.5 µM	remaining activity	93.7%
N#CC1(c2ccccn2)CCN(Cc2cc(C(=O)O)c(=O)n3ccccc23)CC1	cell-free assay, competition with immobilised ligand	1 µM	remaining binding	100%
COc1ncccc1-c1cnn2ccc(N3CCN(C(=O)OC(C)C)CC3)nc12	binding, competition with immobilised ligand	1 µM	remaining binding	87%
COc1cc(Nc2ncc(F)c(Nc3ccc4c(n3)NC(=O)C(C)(C)O4)n2)cc(OC)c1OC	binding, competition with immobilised ligand	10 µM	inhibition	91%
Cn1cc(-c2cc(F)cc(N3CCn4c(cc5c4CCCC5)C3=O)c2CO)cc(Nc2ccc(N3CCN(C4COC4)CC3)cn2)c1=O	enzyme activity, inhibitor	0.1 µM	inhibition	9%
O=c1[nH]c2ccccc2n1C1CCN(Cc2ccc(-c3[nH]c4cc5ncnc5cc4nc3-c3ccccc3)cc2)CC1	cell-free assay	0.5 µM	remaining signal	106%
Nc1ncc(-c2nc(N3CCOCC3)nc(N3CCOCC3)n2)c(C(F)F)n1	binding, competition with immobilised ligand	10 µM	remaining binding	75%
Cn1cncc1[C@@](O)(COc1ccc(C#N)cc1-c1ccc(OC(F)(F)F)cc1)c1ccc(C#N)cc1	cell-free assay, competition with immobilised ligand	1 µM	remaining binding	90%
